≈ marks a conversion by molar mass, not a printed value.
What was measured:
Type in all cases: functional
Staphylococcus aureus [1] = assay: Antibacterial activity against Staphylococcus aureus SA1199B over-expressing NorA by MTT dye based assay
Outline: (§1)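 Strains grown on nutrient agar for 24 h at 37 °C before testing. Compounds dissolved in DMSO, diluted in MHB to 512 mg/L stock. Two-fold serial broth microdilution in MHB, final 128 to 0.25 mg/L in the initial evaluation. Final DMSO 1.56% to 0.0031% v/v. Inoculum 5×10^5 cfu/mL, 37 °C incubation, duplicates. MTT added for 20 min. MIC is the lowest concentration with no colour change.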

Staphylococcus aureus [2] = assay: Antibacterial activity against methicillin-resistant Staphylococcus aureus isolate XU212 harboring TetK tetracycline efflux pump by MTT dye based assay; outline: as §1
Staphylococcus aureus [3] = assay: Antibacterial activity against Staphylococcus aureus ATCC 25923 by MTT dye based assay; outline: as §1
Staphylococcus aureus [4] = assay: Antibacterial activity against Staphylococcus aureus RN4220 harboring MsrA macrolide efflux protein by MTT dye based assay; outline: as §1
Staphylococcus aureus [5] = assay: Antibacterial activity against methicillin-resistant Staphylococcus aureus EMRSA15 by MTT dye based assay; outline: as §1
Staphylococcus aureus [6] = assay: Antibacterial activity against methicillin-resistant Staphylococcus aureus EMRSA16 by MTT dye based assay; outline: as §1

Row | SMILES | MIC (Staphylococcus aureus [1]) | MIC (Staphylococcus aureus [2]) | MIC (Staphylococcus aureus [3]) | MIC (Staphylococcus aureus [4]) | MIC (Staphylococcus aureus [5]) | MIC (Staphylococcus aureus [6])
1 | CCC(=O)c1c(O)cc(O)cc1OC/C=C(\C)CCC=C(C)C | 2 µg/mL (≈ 6.28 µM) | 1 µg/mL (≈ 3.14 µM) | 2 µg/mL (≈ 6.28 µM) | 1 µg/mL (≈ 3.14 µM) | 2 µg/mL (≈ 6.28 µM) | 1 µg/mL (≈ 3.14 µM)
2 | CC[C@H](C)C(=O)c1c(O)cc(O)cc1OC/C=C(\C)CCC=C(C)C [OLYMPICIN A] | 1 µg/mL (≈ 2.89 µM) | 0.5 µg/mL (≈ 1.44 µM) | 1 µg/mL (≈ 2.89 µM) | 1 µg/mL (≈ 2.89 µM) | 1 µg/mL (≈ 2.89 µM) | 0.5 µg/mL (≈ 1.44 µM)
3 | CCCCCCCCCC(=O)c1c(O)cc(O)cc1OC/C=C(\C)CCC=C(C)C | 512 µg/mL (≈ 1230 µM) | 64 µg/mL (≈ 154 µM) | 512 µg/mL (≈ 1230 µM) | 256 µg/mL (≈ 614 µM) | 512 µg/mL (≈ 1230 µM) | 64 µg/mL (≈ 154 µM)
4 | CCCC(=O)c1c(O)cc(O)cc1OC/C=C(\C)CCC=C(C)C | 2 µg/mL (≈ 6.02 µM) | 2 µg/mL (≈ 6.02 µM) | 2 µg/mL (≈ 6.02 µM) | 2 µg/mL (≈ 6.02 µM) | 2 µg/mL (≈ 6.02 µM) | 1 µg/mL (≈ 3.01 µM)
5 | CC[C@H](C)C(=O)c1c(O)cc(O)cc1OCc1ccccc1 | 8 µg/mL (≈ 26.6 µM) | 4 µg/mL (≈ 13.3 µM) | 4 µg/mL (≈ 13.3 µM) | 4 to 8 µg/mL (≈ 13.3 to 26.6 µM) | 8 µg/mL (≈ 26.6 µM) | 4 µg/mL (≈ 13.3 µM)
6 | CC[C@H](C)C(=O)c1c(O)cc(O)cc1OC/C=C(\C)CC/C=C(\C)CCC=C(C)C | > 512 µg/mL | > 512 µg/mL | > 512 µg/mL | > 512 µg/mL | > 512 µg/mL | > 512 µg/mL
7 | CCn1cc(C(=O)O)c(=O)c2cc(F)c(N3CCNCC3)cc21 [NORFLOXACIN] | 32 µg/mL (≈ 100 µM) | 8 µg/mL (≈ 25.1 µM) | 0.5 µg/mL (≈ 1.57 µM) | 0.5 µg/mL (≈ 1.57 µM) | 0.5 µg/mL (≈ 1.57 µM) | 256 µg/mL (≈ 802 µM)
8 | CC(C)=CCC/C(C)=C/COc1cc(O)cc(O)c1C(=O)c1ccccc1 | 1 µg/mL (≈ 2.73 µM) | 1 µg/mL (≈ 2.73 µM) | 1 µg/mL (≈ 2.73 µM) | 1 µg/mL (≈ 2.73 µM) | 1 µg/mL (≈ 2.73 µM) | 0.5 µg/mL (≈ 1.36 µM)
9 | CCCCCCCCCCCCCCCCCCOc1cc(O)cc(O)c1C(=O)[C@@H](C)CC | > 512 µg/mL | > 512 µg/mL | > 512 µg/mL | > 512 µg/mL | > 512 µg/mL | > 512 µg/mL
10 | CCCCCCCCCCOc1cc(O)cc(O)c1C(=O)[C@@H](C)CC | 2 µg/mL (≈ 5.71 µM) | 2 to 4 µg/mL (≈ 5.71 to 11.4 µM) | 1 to 2 µg/mL (≈ 2.85 to 5.71 µM) | 1 µg/mL (≈ 2.85 µM) | 0.5 to 1 µg/mL (≈ 1.43 to 2.85 µM) | 0.25 µg/mL (≈ 0.713 µM)
11 | CC[C@H](C)C(=O)c1c(O)cc(O)cc1OCCC(C)CCCC(C)C (some centres not stated) | 0.5 to 1 µg/mL (≈ 1.43 to 2.85 µM) | 1 µg/mL (≈ 2.85 µM) | 1 µg/mL (≈ 2.85 µM) | 0.5 µg/mL (≈ 1.43 µM) | 0.5 to 1 µg/mL (≈ 1.43 to 2.85 µM) | 0.25 µg/mL (≈ 0.713 µM)
12 | CCCCCCCCCCCCOc1cc(O)cc(O)c1C(=O)[C@@H](C)CC | 16 µg/mL (≈ 42.3 µM) | 64 µg/mL (≈ 169 µM) | 128 µg/mL (≈ 338 µM) | 8 µg/mL (≈ 21.1 µM) | 16 µg/mL (≈ 42.3 µM) | 16 µg/mL (≈ 42.3 µM)
13 | CN[C@H](CC(C)C)C(=O)N[C@H]1C(=O)N[C@@H](CC(N)=O)C(=O)N[C@H]2C(=O)N[C@H]3C(=O)N[C@H](C(=O)N[C@H](C(=O)O)c4cc(O)cc(O)c4-c4cc3ccc4O)[C@H](O)c3ccc(c(Cl)c3)Oc3cc2cc(c3O[C@@H]2O[C@H](CO)[C@@H](O)[C@H](O)[C@H]2O[C@H]2C[C@](C)(N)[C@H](O)[C@H](C)O2)Oc2ccc(cc2Cl)[C@H]1O [VANCOMYCIN] | 0.25 µg/mL (≈ 0.173 µM) |  | 0.25 µg/mL (≈ 0.173 µM) |  | 0.25 µg/mL (≈ 0.173 µM) | 0.25 µg/mL (≈ 0.173 µM)
14 | CCCCC(=O)c1c(O)cc(O)cc1OC/C=C(\C)CCC=C(C)C | 1 µg/mL (≈ 2.89 µM) | 0.5 µg/mL (≈ 1.44 µM) | 0.5 µg/mL (≈ 1.44 µM) | 0.5 µg/mL (≈ 1.44 µM) | 1 µg/mL (≈ 2.89 µM) | 0.5 µg/mL (≈ 1.44 µM)
15 | CCCCCCCCOc1cc(O)cc(O)c1C(=O)[C@@H](C)CC | 0.25 to 0.5 µg/mL (≈ 0.775 to 1.55 µM) | 0.5 µg/mL (≈ 1.55 µM) | 0.25 to 0.5 µg/mL (≈ 0.775 to 1.55 µM) | 0.5 µg/mL (≈ 1.55 µM) | 0.5 µg/mL (≈ 1.55 µM) | 0.25 µg/mL (≈ 0.775 µM)
16 | CC[C@H](C)C(=O)c1c(O)cc(O)cc1OCCC(C)C | 2 µg/mL (≈ 7.13 µM) | 4 µg/mL (≈ 14.3 µM) | 2 µg/mL (≈ 7.13 µM) | 2 µg/mL (≈ 7.13 µM) | 2 to 4 µg/mL (≈ 7.13 to 14.3 µM) | 2 to 4 µg/mL (≈ 7.13 to 14.3 µM)
17 | CCCCCCCCCCCCCCCCCC(=O)c1c(O)cc(O)cc1OC/C=C(\C)CCC=C(C)C | > 512 µg/mL | > 512 µg/mL | > 512 µg/mL | > 512 µg/mL | > 512 µg/mL | > 512 µg/mL
18 | CC[C@H](C)C(=O)c1c(O)cc(O)cc1OCC=C(C)C | 16 µg/mL (≈ 57.5 µM) | 4 to 8 µg/mL (≈ 14.4 to 28.7 µM) | 8 µg/mL (≈ 28.7 µM) | 8 µg/mL (≈ 28.7 µM) | 16 µg/mL (≈ 57.5 µM) | 4 µg/mL (≈ 14.4 µM)
19 | CC(=O)c1c(O)cc(O)cc1OC/C=C(\C)CCC=C(C)C | 8 µg/mL (≈ 26.3 µM) | 8 µg/mL (≈ 26.3 µM) | 16 µg/mL (≈ 52.6 µM) | 8 µg/mL (≈ 26.3 µM) | 16 µg/mL (≈ 52.6 µM) | 4 µg/mL (≈ 13.1 µM)
